Data published in ChEMBL document CHEMBL4257467, “Synthesis and pharmaceutical characterization of site specific mycophenolic acid-modified Xenopus glucagon-like peptide-1 analogs” (Medchemcomm, 2018).
Activity calls are given as the source filed them. *1 amine or outer side, *2 acyl side, *3 side chain or, on linkers, in order; H or OH if unused. Where a SMILES comes first, the peptide text is derived from it. Side-chain parts run from the residue outwards. The star is where a group is joined. Mycophenolyl = COc1c(C)c2c(c(O)c1C/C=C(\C)CCC(=O)*)C(=O)OC2; γGlu = O=C(O)[C@H](CCC(=O)[*:2])N[*:1]; 12Ado = NCCCCCCCCCCCC(=O)O; Ahx = NCCCCCC(=O)O

What was measured:
[1] = target: Glucagon-like peptide 1 receptor (Homo sapiens, UniProt P43220); assay: Agonist activity at human GLP1 receptor expressed in HEK293 cells assessed as increase in cAMP level after 30 mins by HTRF method; type: functional, cell-based
Glucagon-like peptide 1 receptor, sequence (P43220 whole entry): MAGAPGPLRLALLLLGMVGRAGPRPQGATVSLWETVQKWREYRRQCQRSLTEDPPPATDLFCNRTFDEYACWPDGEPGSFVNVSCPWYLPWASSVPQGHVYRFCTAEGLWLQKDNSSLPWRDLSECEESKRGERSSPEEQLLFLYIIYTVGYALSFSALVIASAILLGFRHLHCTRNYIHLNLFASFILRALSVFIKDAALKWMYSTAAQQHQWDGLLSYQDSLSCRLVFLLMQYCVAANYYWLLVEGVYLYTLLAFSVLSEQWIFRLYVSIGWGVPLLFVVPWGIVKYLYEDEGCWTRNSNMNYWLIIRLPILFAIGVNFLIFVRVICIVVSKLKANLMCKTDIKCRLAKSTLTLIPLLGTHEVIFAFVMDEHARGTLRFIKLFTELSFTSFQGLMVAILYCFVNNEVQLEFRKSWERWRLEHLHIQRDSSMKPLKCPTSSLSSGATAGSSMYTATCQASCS
In short: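 HEK293 cells stably expressing human GLP-1 receptor, thawed, suspended in DMEM with 20 mM HEPES, 2 mM L-Glu, 0.5% FBS, 1% pen-strep. Compounds dissolved in DMSO, diluted in assay buffer to 1 × 10−13–1 × 10−6 M final, 30 min at 37 °C in 5% CO2. cAMP read by HTRF. EC50 as means ± SD of three individual experiments, n = 3.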

[2] = system: Mus musculus; assay: Hypoglycemic activity in non-fasting C57BL/6J m+/+ Lepr db mouse assessed as rebound time from the lowest glucose level (12 mmol/L) to diabetic glucose level (>15 mmol/L) at 100 nmol/kg, ip by glucometric method; type: functional
In short: (§1)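 Non-fasting male db/db mice (30–40 g, 9 weeks, n = 6) with free food and water. Single ip dose at 0 h: liraglutide 25 nmol kg−1, test peptides 25 or 100 nmol kg−1, or saline. Blood glucose by glucometer at 0, 2, 4, 6, 12, 24, 48 h. Rebound time to >15 mmol L−1 and AUC0–48h derived; means ± SD.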

[3] = system: Mus musculus; assay: Hypoglycemic activity in C57BL/6J m+/+ Lepr db mouse assessed as blood glucose level at 25 nmol/kg, ip pretreated for 30 mins followed by glucose challenge and measured after 15 mins by IPGTT; type: functional
In short: (§2)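 Male db/db mice (30–40 g, 9 weeks, n = 6) fasted 18 h. Saline or peptide 25 nmol kg−1 ip at −30 min, ip glucose 1 g kg−1 at 0 min. Tail-vein glucose by glucometer at −30, 0, 10, 15, 30, 45, 60, 120 min. Plasma insulin by mouse insulin ELISA. AUC0–120min for glucose and insulin calculated; means ± SD.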

[4] = system: Mus musculus; assay: Antidiabetic activity in C57BL/6J m+/+ Lepr db mouse assessed as plasma insulin level at 25 nmol/kg, ip pretreated for 30 mins followed by glucose challenge and measured after 15 mins by ELISA; type: functional; in short: as §2
[5] = system: Mus musculus; assay: Hypoglycemic activity in non-fasting C57BL/6J m+/+ Lepr db mouse assessed as reduction in blood glucose AUC (0 to 48 hrs) at 25 to 100 nmol/kg, ip by glucometric method; type: functional, organism-based; in short: as §1
[6] = system: Mus musculus; assay: Antidiabetic activity in Kunming mouse assessed as reduction in blood glucose AUC at 25 nmol/kg, ip pretreated for 30 mins followed by glucose-challenge and measured after 15 to 120 mins by IPGTT; type: functional, organism-based
In short: (§3)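 Male Kunming mice (20–25 g, n = 6) fasted overnight. Peptide or saline 25 nmol kg−1 ip at −30 min, ip glucose 2 g kg−1 at 0 min. Tail-vein blood glucose by glucometer at −30, 0, 15, 30, 60 and 120 min. Glucose AUC0–120min calculated; means ± SD.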

[7] = system: Mus musculus; assay: Antidiabetic activity in Kunming mouse assessed as reduction in blood glucose level at 25 nmol/kg, ip pretreated for 30 mins followed by glucose-challenge and measured after 15 to 120 mins by IPGTT; type: functional, organism-based; in short: as §3
[8] = system: Mus musculus; assay: Hypoglycemic activity in non-fasting C57BL/6J m+/+ Lepr db mouse assessed as rebound time from the lowest glucose level (12 mmol/L) to diabetic glucose level (>15 mmol/L) at 25 nmol/kg, ip by glucometric method; type: functional; in short: as §1
[9] = Half life in Sprague-Dawley rat plasma at 0.5 mL by LC-MS/MS analysis; type: ADME, cell-free; details: for half-life: Sprague-Dawley
In short: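 Plasma from male Sprague-Dawley rats (200–250 g). Peptide in PBS pH 7.4 added to initial 1000 ng ml−1 and incubated at 37 °C for 48 h. Samples at 2, 4, 8, 12, 24, 36, 48 h precipitated with acetonitrile containing 2% formic acid, centrifuged, analysed by LC-MS/MS in MRM mode. Degradation curves in triplicate.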

[10] = system: Mus musculus; assay: Antidiabetic activity in C57BL/6J m+/+ Lepr db mouse assessed as increase in plasma insulin AUC (0 to 120 mins) at 25 nmol/kg, ip pretreated for 30 mins followed by glucose challenge by ELISA; type: functional, organism-based; in short: as §2
[11] = target: Albumin (Homo sapiens, UniProt P02768); assay: Binding affinity to human serum albumin after 60 mins by ultrafiltration-based HPLC analysis; type: ADME; details: for fraction unbound at 1 h: human serum albumin, read-out: PB (converted)
Albumin, sequence (P02768 whole entry): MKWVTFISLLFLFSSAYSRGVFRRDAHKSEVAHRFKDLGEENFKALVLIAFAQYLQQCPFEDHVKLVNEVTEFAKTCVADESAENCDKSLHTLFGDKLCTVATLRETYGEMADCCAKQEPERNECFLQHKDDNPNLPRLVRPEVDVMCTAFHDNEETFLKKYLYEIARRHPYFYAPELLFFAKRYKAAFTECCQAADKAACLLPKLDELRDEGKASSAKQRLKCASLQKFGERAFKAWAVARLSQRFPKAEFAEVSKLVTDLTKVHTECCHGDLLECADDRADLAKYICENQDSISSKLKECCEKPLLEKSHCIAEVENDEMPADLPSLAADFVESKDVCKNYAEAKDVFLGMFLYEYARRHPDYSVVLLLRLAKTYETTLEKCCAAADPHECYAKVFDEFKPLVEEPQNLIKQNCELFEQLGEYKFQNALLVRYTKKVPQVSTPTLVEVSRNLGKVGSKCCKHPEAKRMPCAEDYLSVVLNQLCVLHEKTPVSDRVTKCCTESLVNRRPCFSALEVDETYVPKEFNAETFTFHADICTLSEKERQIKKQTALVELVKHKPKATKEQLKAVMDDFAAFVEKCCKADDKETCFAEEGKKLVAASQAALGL
In short: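 Peptide in PBS pH 7.4 (100 μg ml−1) mixed with HSA (10 mg ml−1 in PBS), incubated 60 min at 37 °C. Ultrafiltration through 30 kDa cutoff filter, 30 min at 3500 rpm. Free compound in filtrate by HPLC. Membrane adsorption checked (<4%). Repeated three times.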

EC50 [1] [nM]	Compound	Activity [6]	Activity [7]	half-life [9] [h]	fraction unbound at 1 h [11]	also measured
11.8	CC[C@H](C)[C@H](NC(=O)[C@H](CC(C)C)NC(=O)[C@H](Cc1c[nH]c2ccccc12)NC(=O)[C@H](CCC(=O)O)NC(=O)[C@@H](NC(=O)[C@H](Cc1ccccc1)NC(=O)[C@H](CCC(=O)O)NC(=O)[C@H](CCCCN)NC(=O)[C@H](C)NC(=O)[C@H](C)NC(=O)[C@H](CCC(=O)O)NC(=O)[C@H](CCC(=O)O)NC(=O)[C@H](CCC(=O)O)NC(=O)[C@H](CC(C)C)NC(=O)[C@H](Cc1ccc(O)cc1)NC(=O)[C@H](CCC(=O)O)NC(=O)[C@@H](NC(=O)[C@@H](NC(=O)[C@H](CC(=O)O)NC(=O)[C@H](CC(N)=O)NC(=O)[C@@H](NC(=O)[C@H](Cc1ccc(O)cc1)NC(=O)[C@@H](NC(=O)CNC(=O)[C@H](CCC(=O)O)NC(=O)CNC(=O)[C@@H](N)Cc1cnc[nH]1)[C@@H](C)O)[C@@H](C)O)C(C)C)[C@@H](C)O)[C@@H](C)CC)C(=O)N[C@@H](CCCCNC(=O)CC[C@H](NC(=O)CCCCCNC(=O)CC/C(C)=C/Cc1c(O)c2c(c(C)c1OC)COC2=O)C(=O)O)C(=O)NCC(=O)N[C@@H](CCCCN)C(=O)O (H-HGEGTYTNDVTEYLEEEAAKEFIEWLIK([γGlu-Ahx-Mycophenolyl])GK-OH)					
5.4	H-HGEGTYTNDVTEYLEEEAAKEFIEWLIKGK-OH					
16.8	CC[C@H](C)[C@H](NC(=O)[C@H](CC(C)C)NC(=O)[C@H](Cc1c[nH]c2ccccc12)NC(=O)[C@H](CCC(=O)O)NC(=O)[C@@H](NC(=O)[C@H](Cc1ccccc1)NC(=O)[C@H](CCC(=O)O)NC(=O)[C@H](CCCCN)NC(=O)[C@H](C)NC(=O)[C@H](C)NC(=O)[C@H](CCC(=O)O)NC(=O)[C@H](CCC(=O)O)NC(=O)[C@H](CCC(=O)O)NC(=O)[C@H](CC(C)C)NC(=O)[C@H](Cc1ccc(O)cc1)NC(=O)[C@H](CCC(=O)O)NC(=O)[C@@H](NC(=O)[C@@H](NC(=O)[C@H](CC(=O)O)NC(=O)[C@H](CC(N)=O)NC(=O)[C@@H](NC(=O)[C@H](Cc1ccc(O)cc1)NC(=O)[C@@H](NC(=O)CNC(=O)[C@H](CCC(=O)O)NC(=O)CNC(=O)[C@@H](N)Cc1cnc[nH]1)[C@@H](C)O)[C@@H](C)O)C(C)C)[C@@H](C)O)[C@@H](C)CC)C(=O)N[C@@H](CCCCN)C(=O)NCC(=O)N[C@@H](CCCCNC(=O)CC[C@H](NC(=O)CCCCCNC(=O)CC/C(C)=C/Cc1c(O)c2c(c(C)c1OC)COC2=O)C(=O)O)C(=O)O (H-HGEGTYTNDVTEYLEEEAAKEFIEWLIKGK([γGlu-Ahx-Mycophenolyl])-OH)					
2.8	H-HGEGTYTNDVTEYLEEEAAK([γGlu-Ahx-Mycophenolyl])EFIEWLIKGKPSSGAPPSKKKKKK-OH	Active	Active	22.1	0.361	
	SEMAGLUTIDE [listing 1 of 2 here]					t1/2 [9]: > 48 h; PB ([11]; isolated protein, 1 h): 97.8%
	SEMAGLUTIDE [listing 2 of 2 here]	Active	Active			Activity [3]: 1.1e+07 nmol/L; Activity [4]: 17.2 mIU/L; Activity [10]: Active
16.3	CC[C@H](C)[C@H](NC(=O)[C@H](CC(C)C)NC(=O)[C@H](Cc1c[nH]c2ccccc12)NC(=O)[C@H](CCC(=O)O)NC(=O)[C@@H](NC(=O)[C@H](Cc1ccccc1)NC(=O)[C@H](CCC(=O)O)NC(=O)[C@H](CCCCN)NC(=O)[C@H](C)NC(=O)[C@H](C)NC(=O)[C@H](CCC(=O)O)NC(=O)[C@H](CCC(=O)O)NC(=O)[C@H](CCC(=O)O)NC(=O)[C@H](CC(C)C)NC(=O)[C@H](Cc1ccc(O)cc1)NC(=O)[C@H](CCC(=O)O)NC(=O)[C@@H](NC(=O)[C@@H](NC(=O)[C@H](CC(=O)O)NC(=O)[C@H](CC(N)=O)NC(=O)[C@@H](NC(=O)[C@H](Cc1ccc(O)cc1)NC(=O)[C@@H](NC(=O)CNC(=O)[C@H](CCC(=O)O)NC(=O)CNC(=O)[C@@H](N)Cc1cnc[nH]1)[C@@H](C)O)[C@@H](C)O)C(C)C)[C@@H](C)O)[C@@H](C)CC)C(=O)N[C@@H](CCCCNC(=O)CC[C@H](NC(=O)CCCCCCCCCCCNC(=O)CC/C(C)=C/Cc1c(O)c2c(c(C)c1OC)COC2=O)C(=O)O)C(=O)NCC(=O)N[C@@H](CCCCN)C(=O)O (H-HGEGTYTNDVTEYLEEEAAKEFIEWLIK([γGlu-12Ado-Mycophenolyl])GK-OH)					

Compound	EC50 [1] [nM]	Activity [6]	Activity [7]	half-life [9] [h]	fraction unbound at 1 h [11]	also measured
CC[C@H](C)[C@H](NC(=O)[C@H](CC(C)C)NC(=O)[C@H](Cc1c[nH]c2ccccc12)NC(=O)[C@H](CCC(=O)O)NC(=O)[C@@H](NC(=O)[C@H](Cc1ccccc1)NC(=O)[C@H](CCC(=O)O)NC(=O)[C@H](CCCCNC(=O)CC[C@H](NC(=O)CCCCCCCCCCCNC(=O)CC/C(C)=C/Cc1c(O)c2c(c(C)c1OC)COC2=O)C(=O)O)NC(=O)[C@H](C)NC(=O)[C@H](C)NC(=O)[C@H](CCC(=O)O)NC(=O)[C@H](CCC(=O)O)NC(=O)[C@H](CCC(=O)O)NC(=O)[C@H](CC(C)C)NC(=O)[C@H](Cc1ccc(O)cc1)NC(=O)[C@H](CCC(=O)O)NC(=O)[C@@H](NC(=O)[C@@H](NC(=O)[C@H](CC(=O)O)NC(=O)[C@H](CC(N)=O)NC(=O)[C@@H](NC(=O)[C@H](Cc1ccc(O)cc1)NC(=O)[C@@H](NC(=O)CNC(=O)[C@H](CCC(=O)O)NC(=O)CNC(=O)[C@@H](N)Cc1cnc[nH]1)[C@@H](C)O)[C@@H](C)O)C(C)C)[C@@H](C)O)[C@@H](C)CC)C(=O)N[C@@H](CCCCN)C(=O)NCC(=O)N[C@@H](CCCCN)C(=O)N1CCC[C@H]1C(=O)N[C@@H](CO)C(=O)N[C@@H](CO)C(=O)NCC(=O)N[C@@H](C)C(=O)N1CCC[C@H]1C(=O)N1CCC[C@H]1C(=O)N1CCC[C@H]1C(=O)N[C@@H](CO)C(=O)O (H-HGEGTYTNDVTEYLEEEAAK([γGlu-12Ado-Mycophenolyl])EFIEWLIKGKPSSGAPPPS-OH)	5.2	Active	Active	34.2	0.152	Time [2]: 30.4 h; Activity [3]: 1.24e+07 nmol/L; Activity [4]: 16.5 mIU/L; Activity [5]: Active; Time [8]: 18.9 h; Activity [10]: Active
CC[C@H](C)[C@H](NC(=O)[C@H](CC(C)C)NC(=O)[C@H](Cc1c[nH]c2ccccc12)NC(=O)[C@H](CCC(=O)O)NC(=O)[C@@H](NC(=O)[C@H](Cc1ccccc1)NC(=O)[C@H](CCC(=O)O)NC(=O)[C@H](CCCCNC(=O)CC[C@H](NC(=O)CCCCCNC(=O)CC/C(C)=C/Cc1c(O)c2c(c(C)c1OC)COC2=O)C(=O)O)NC(=O)[C@H](C)NC(=O)[C@H](C)NC(=O)[C@H](CCC(=O)O)NC(=O)[C@H](CCC(=O)O)NC(=O)[C@H](CCC(=O)O)NC(=O)[C@H](CC(C)C)NC(=O)[C@H](Cc1ccc(O)cc1)NC(=O)[C@H](CCC(=O)O)NC(=O)[C@@H](NC(=O)[C@@H](NC(=O)[C@H](CC(=O)O)NC(=O)[C@H](CC(N)=O)NC(=O)[C@@H](NC(=O)[C@H](Cc1ccc(O)cc1)NC(=O)[C@@H](NC(=O)CNC(=O)[C@H](CCC(=O)O)NC(=O)CNC(=O)[C@@H](N)Cc1cnc[nH]1)[C@@H](C)O)[C@@H](C)O)C(C)C)[C@@H](C)O)[C@@H](C)CC)C(=O)N[C@@H](CCCCN)C(=O)NCC(=O)N[C@@H](CCCCN)C(=O)N1CCC[C@H]1C(=O)N[C@@H](CO)C(=O)N[C@@H](CO)C(=O)NCC(=O)N[C@@H](C)C(=O)N1CCC[C@H]1C(=O)N1CCC[C@H]1C(=O)N1CCC[C@H]1C(=O)N[C@@H](CO)C(=O)O (H-HGEGTYTNDVTEYLEEEAAK([γGlu-Ahx-Mycophenolyl])EFIEWLIKGKPSSGAPPPS-OH)	4.1	Active	Active	19.3	0.351	
